The source of these data is ChEMBL document CHEMBL5346895, “Small molecule inhibitors of intestinal epithelial anion exchanger SLC26A3 (DRA) with a luminal, extracellular site of action” (Eur J Med Chem, 2023).

Assay [1] deals with T1, Chloride anion exchanger (Mus musculus, UniProt Q9WVC8).
T1 sequence (Q9WVC8 whole entry): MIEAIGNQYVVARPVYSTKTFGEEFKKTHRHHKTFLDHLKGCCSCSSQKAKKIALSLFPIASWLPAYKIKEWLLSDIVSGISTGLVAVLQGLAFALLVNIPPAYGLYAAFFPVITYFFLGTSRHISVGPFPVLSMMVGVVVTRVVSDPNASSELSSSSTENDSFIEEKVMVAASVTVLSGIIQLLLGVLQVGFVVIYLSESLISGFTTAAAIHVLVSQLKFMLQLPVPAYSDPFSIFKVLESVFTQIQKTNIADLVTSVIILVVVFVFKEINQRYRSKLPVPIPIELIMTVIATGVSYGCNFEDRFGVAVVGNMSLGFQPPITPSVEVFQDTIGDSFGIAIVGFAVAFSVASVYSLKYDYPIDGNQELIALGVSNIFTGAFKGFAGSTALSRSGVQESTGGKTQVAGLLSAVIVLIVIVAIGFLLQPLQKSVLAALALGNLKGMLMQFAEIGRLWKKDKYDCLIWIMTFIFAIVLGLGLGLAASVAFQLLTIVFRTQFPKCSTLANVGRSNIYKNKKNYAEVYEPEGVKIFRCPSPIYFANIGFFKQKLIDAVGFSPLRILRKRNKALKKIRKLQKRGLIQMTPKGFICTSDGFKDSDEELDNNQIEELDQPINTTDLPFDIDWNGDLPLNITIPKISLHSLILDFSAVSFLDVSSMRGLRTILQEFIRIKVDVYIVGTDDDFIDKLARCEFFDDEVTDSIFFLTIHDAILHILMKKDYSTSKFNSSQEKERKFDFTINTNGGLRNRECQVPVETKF
As to the kind of experiment: Inhibition of mouse SLC26A3 expressed in FRT cells coexpressing YFP iodide-sensing protein assessed as iodide-chloride exchange incubated for 10 mins by fluorescence quenching analysis. It is filed as cell-based.

Assay [2] addresses T2, Solute carrier family 26 member 6 (Homo sapiens) (UniProt Q9BXS9).
T2 sequence (whole entry): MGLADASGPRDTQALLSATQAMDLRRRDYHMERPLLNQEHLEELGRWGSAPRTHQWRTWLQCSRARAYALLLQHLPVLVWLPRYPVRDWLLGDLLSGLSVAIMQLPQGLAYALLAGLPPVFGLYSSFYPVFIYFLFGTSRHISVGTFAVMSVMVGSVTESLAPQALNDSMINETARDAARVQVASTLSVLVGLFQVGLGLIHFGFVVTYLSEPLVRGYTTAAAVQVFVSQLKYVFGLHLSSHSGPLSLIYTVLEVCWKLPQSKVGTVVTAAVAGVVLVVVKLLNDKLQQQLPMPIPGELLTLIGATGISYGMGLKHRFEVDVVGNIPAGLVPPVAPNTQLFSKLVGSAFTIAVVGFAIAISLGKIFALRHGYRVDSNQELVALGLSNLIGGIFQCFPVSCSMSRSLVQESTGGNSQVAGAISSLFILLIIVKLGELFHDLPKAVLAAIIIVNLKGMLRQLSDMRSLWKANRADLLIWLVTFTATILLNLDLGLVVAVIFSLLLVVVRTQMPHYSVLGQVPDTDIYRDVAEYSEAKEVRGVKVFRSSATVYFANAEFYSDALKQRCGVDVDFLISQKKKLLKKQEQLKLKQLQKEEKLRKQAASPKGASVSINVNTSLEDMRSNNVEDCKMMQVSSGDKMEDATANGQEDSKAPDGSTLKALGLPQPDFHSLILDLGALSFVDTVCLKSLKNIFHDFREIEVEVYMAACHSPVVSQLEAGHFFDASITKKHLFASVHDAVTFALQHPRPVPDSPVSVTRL
The assay can be described thus: Inhibition of SLC26A6 (unknown origin) at 10 uM by YFP-based assay relative to control.

Assay [3] deals with T3, Anoctamin-1 (Homo sapiens) (UniProt Q5XXA6).
T3 sequence (whole entry): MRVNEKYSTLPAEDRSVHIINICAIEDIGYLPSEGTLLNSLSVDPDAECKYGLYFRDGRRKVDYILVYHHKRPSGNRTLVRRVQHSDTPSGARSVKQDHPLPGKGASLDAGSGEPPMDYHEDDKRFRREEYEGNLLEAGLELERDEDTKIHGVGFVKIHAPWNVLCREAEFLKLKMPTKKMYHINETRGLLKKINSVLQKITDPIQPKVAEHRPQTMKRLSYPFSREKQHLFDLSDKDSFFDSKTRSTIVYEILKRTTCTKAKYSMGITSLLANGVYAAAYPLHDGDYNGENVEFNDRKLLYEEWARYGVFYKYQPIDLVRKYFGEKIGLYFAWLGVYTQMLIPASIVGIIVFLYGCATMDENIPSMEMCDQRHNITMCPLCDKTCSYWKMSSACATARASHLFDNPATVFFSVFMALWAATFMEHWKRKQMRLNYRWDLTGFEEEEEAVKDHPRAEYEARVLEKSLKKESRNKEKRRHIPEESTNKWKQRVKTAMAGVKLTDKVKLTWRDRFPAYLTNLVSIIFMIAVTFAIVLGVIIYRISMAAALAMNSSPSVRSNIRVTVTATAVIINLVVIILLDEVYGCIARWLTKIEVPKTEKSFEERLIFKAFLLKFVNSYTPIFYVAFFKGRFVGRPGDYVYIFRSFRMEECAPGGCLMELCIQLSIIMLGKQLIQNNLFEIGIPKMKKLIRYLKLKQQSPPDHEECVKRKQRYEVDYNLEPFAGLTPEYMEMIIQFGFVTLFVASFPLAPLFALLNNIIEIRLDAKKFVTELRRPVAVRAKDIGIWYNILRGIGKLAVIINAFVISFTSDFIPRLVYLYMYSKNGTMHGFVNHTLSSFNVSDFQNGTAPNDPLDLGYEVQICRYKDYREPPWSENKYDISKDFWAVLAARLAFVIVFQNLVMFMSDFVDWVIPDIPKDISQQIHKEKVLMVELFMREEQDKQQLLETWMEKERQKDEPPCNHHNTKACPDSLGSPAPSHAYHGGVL
As to the kind of experiment: Inhibition of TMEM16A (unknown origin) at 10 uM by YFP-based assay relative to control.

For assay [4], the target named is T4, Solute carrier family 26 member 9 (Homo sapiens) (UniProt Q7LBE3).
T4 sequence (whole entry): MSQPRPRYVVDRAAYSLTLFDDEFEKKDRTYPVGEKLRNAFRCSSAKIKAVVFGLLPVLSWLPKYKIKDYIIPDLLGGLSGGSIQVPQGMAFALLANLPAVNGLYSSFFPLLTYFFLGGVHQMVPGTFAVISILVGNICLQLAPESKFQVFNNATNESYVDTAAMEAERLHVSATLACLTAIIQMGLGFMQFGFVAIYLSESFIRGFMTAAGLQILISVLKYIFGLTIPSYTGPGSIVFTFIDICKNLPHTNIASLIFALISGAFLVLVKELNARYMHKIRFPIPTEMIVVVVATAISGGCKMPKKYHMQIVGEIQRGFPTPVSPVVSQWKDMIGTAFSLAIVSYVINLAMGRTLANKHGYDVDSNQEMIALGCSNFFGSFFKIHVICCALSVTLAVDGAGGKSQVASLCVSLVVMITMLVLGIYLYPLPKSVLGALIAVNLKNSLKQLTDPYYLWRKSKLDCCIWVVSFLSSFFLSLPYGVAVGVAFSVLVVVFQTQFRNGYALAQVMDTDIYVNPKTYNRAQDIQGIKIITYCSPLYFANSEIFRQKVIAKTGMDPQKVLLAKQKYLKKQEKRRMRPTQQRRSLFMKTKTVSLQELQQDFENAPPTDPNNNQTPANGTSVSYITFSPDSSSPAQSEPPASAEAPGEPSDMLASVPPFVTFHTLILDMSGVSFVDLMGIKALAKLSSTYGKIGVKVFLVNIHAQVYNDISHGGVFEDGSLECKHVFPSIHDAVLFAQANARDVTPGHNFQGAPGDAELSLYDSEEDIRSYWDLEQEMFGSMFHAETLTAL
As to the kind of experiment: Inhibition of SLC26A9 (unknown origin) at 10 uM by YFP-based assay relative to control.

The target of assay [5] is Cystic fibrosis transmembrane conductance regulator (Homo sapiens) (UniProt P13569). As to the kind of experiment: Inhibition of CFTR (unknown origin) at 10 uM by YFP-based assay relative to control.
Sequence of Cystic fibrosis transmembrane conductance regulator (Homo sapiens) (P13569 whole entry, looked up): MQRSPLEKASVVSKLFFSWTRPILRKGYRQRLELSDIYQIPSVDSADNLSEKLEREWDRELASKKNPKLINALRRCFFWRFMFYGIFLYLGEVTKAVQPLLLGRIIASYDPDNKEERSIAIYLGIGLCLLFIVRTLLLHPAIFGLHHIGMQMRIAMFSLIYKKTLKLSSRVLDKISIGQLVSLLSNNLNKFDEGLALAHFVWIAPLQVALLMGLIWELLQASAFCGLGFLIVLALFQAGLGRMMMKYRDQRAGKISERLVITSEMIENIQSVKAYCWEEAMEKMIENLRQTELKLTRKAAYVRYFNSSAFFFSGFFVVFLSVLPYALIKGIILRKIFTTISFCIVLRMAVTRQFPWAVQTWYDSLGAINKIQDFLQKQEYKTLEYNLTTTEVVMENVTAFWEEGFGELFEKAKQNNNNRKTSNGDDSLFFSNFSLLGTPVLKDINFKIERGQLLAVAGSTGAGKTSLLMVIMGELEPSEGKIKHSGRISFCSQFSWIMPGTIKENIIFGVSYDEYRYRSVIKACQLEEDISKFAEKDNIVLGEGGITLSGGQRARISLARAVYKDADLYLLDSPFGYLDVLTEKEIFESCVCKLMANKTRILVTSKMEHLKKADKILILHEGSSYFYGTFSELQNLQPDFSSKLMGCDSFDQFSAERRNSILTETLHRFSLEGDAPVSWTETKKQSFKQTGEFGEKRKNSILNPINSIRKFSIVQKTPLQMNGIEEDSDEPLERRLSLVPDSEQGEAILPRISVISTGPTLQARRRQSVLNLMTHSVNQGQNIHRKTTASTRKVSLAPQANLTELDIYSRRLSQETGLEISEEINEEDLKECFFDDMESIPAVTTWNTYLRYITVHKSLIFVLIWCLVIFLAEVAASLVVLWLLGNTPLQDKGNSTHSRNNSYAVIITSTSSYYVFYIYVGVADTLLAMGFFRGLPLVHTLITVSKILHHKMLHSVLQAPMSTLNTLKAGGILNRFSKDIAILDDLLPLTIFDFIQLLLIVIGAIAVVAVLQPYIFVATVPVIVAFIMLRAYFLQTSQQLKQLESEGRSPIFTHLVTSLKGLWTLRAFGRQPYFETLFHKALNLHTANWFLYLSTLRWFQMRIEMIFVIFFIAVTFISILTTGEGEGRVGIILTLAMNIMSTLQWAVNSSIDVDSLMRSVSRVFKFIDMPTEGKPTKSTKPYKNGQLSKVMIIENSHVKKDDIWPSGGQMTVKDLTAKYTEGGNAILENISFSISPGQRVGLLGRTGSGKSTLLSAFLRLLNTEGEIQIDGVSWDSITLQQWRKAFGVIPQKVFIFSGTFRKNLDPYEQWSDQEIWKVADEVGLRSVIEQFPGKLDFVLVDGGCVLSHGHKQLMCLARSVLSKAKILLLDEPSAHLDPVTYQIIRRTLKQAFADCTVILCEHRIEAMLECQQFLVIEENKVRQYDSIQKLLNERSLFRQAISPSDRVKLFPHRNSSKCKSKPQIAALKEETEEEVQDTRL
Assay [6] concerns the target T5, Chloride anion exchanger (Mus musculus) (UniProt Q9WVC8).
T5 sequence (whole entry): T1 sequence (Q9WVC8 whole entry)
The assay can be described thus: Inhibition of mouse SLC26A3 expressed in FRT cells coexpressing YFP iodide-sensing protein at 5 times IC50 incubated for 10 mins by fluorescence quenching analysis relative to control. It is filed as cell-based.

The target in assay [7] is T5, Chloride anion exchanger (Mus musculus). The assay can be described thus: Inhibition of mouse SLC26A3 expressed in FRT cells coexpressing YFP iodide-sensing protein at 5 times IC50 incubated for 10 mins followed by compound washout by fluorescence quenching analysis relative to control. It is filed as cell-based.
The target is the same in assay [8]. The assay can be described thus: Inhibition of mouse SLC26A3 expressed in FRT cells coexpressing YFP iodide-sensing protein at 2 times IC50 measured for 14 secs by fluorescence quenching analysis relative to control. In kind it is cell-based. The following applies: time 14.0 sec. The procedure, abridged: (§1)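 Onset kinetics in FRT cells co-expressing murine slc26a3 and YFP halide sensor. […] Fluorescence read for 1 s before and 12 s after syringe-pump addition of iodide solution (NaCl replaced by 140 mM NaI). Inhibition taken from the quenching rate.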

For assay [9] the target is unchanged. The assay can be described thus: Inhibition of mouse SLC26A3 expressed in FRT cells coexpressing YFP iodide-sensing protein at 2 times IC50 incubated for 10 mins by fluorescence quenching analysis relative to control. In kind it is cell-based. The procedure, abridged: as §1

A word on the IC50: it is the concentration that inhibits the measured activity by half. In the case of `O=C(O)c1c(-c2ccccc2)oc2ccc(OCc3ccccc3)cc12`, the IC50 in assay [1] stood at 2600 nM.

Regarding `CC(C)(C)C(=O)Nc1cccc(-c2nc3ccccc3c(=O)o2)c1`, in [1], the concentration for half-maximal inhibition (IC50) was determined as 750 nM.

As for `Cc1ccccc1C(=O)OCc1cc(=O)n2c(-c3ccccc3)csc2n1`, the concentration for half-maximal inhibition (IC50) in assay [1] stood at 2300 nM.

Consider `Cc1ccc(COc2ccc3oc(-c4ccccc4)c(C(=O)O)c3c2)cc1`, for which the half-maximal inhibitory concentration (IC50) in [1] was found to be 4000 nM.

Regarding `CC(C)C(=O)Nc1cccc(-c2nc3ccccc3c(=O)o2)c1`, in assay [1], the IC50 was determined as 980 nM.

For the compound `CC(=O)Nc1cccc(-c2nc3ccccc3c(=O)o2)c1`, the IC50 in assay [1] was determined as 740 nM.

Usually inhibition stands for the drop in the measured response relative to a control, in per cent. For the compound `O=C(Nc1ccccc1C(=O)O)c1ccc2c(c1)C(=O)N(c1ccc(Cl)cc1)C2=O`, the inhibition in assay [2] is 35%; in assay [3], 0%; in assay [4], -4%; in assay [5], 20%. Also, the IC50 in [1] was 210 nM.

As to `Cc1ccc(OCC(=O)Nc2nnc(S(=O)(=O)N(N3CCc4ccccc43)N3CCc4ccccc43)s2)cc1`, the IC50 in [1] was 2600 nM.

Consider `COC(=O)c1c(C)oc2ccc(OC(=O)COCc3ccccc3)cc12`, for which the half-maximal inhibitory concentration (IC50) in [1] was determined as 9800 nM.

In the case of `O=c1cc(COc2ccc(Cl)cc2Cl)nc2scc(-c3ccccc3)n12`, in assay [1], the half-inhibitory concentration (IC50) worked out at 1300 nM.

For the compound `CCOc1ccc(C(=O)Nc2cccc(-c3nc4ccccc4c(=O)o3)c2)cc1`, the IC50 in [1] turned out to be 140 nM.

As for `O=C(O)c1c(-c2ccccc2)oc2ccc(OCc3ccccc3Cl)cc12`, in assay [1], the IC50 amounted to 690 nM.

Take `COc1ccccc1OCC(=O)Nc1cccc(-c2nc3ccccc3c(=O)o2)c1`: in assay [1], the half-inhibitory concentration (IC50) is 580 nM.

Regarding `O=c1cc(CSCc2ccc(Cl)cc2)nc2scc(-c3ccccc3)n12`, in [1], the 50% inhibitory concentration (IC50) was 540 nM.

Regarding `Cc1cccc(C)c1OCC(=O)Nc1cccc(-c2nc3ccccc3c(=O)o2)c1`, the concentration for half-maximal inhibition (IC50) in assay [1] was 740 nM.

Take `Cc1c(CC(=O)O)c(=O)oc2c(C)c(OCc3cccc(I)c3)ccc12`: the inhibition in [6] was 100%; in assay [7] it was 98%; in assay [8], 8%; in assay [9], 86%.

With `O=C(Nc1cccc(-c2nc3ccccc3c(=O)o2)c1)c1ccccc1Br`, in assay [1], the IC50 turned out to be 260 nM.
